The structures appear in SMILES notation. ≈ marks a conversion by molar mass, not a printed value.

The MIC is the lowest concentration found to suppress growth. A higher MIC goes with weaker potency.

What all share (type): functional
Experiment [1] has as its system Candida tropicalis. The experiment can be described thus: Antimicrobial activity against Candida tropicalis MTCC 184 after 24 hrs by NCCLS M7-A5 method. As to conditions: MTCC 184, 24 h. The gist of the method: (§1)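 MIC by agar dilution on Mueller-Hinton agar plates, following NCCLS M7-A5. MIC was taken as the lowest concentration with no visible growth after 24 h incubation at 37 °C.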

Experiment [2] concerns Aspergillus clavatus. The experiment can be described thus: Antimicrobial activity against Aspergillus clavatus MTCC 1323 after 24 hrs by NCCLS M7-A5 method. Conditions: MTCC 1323, 24 h. In outline:
as §1

Experiment [3] relates to Candida tropicalis. Put plainly: Antimicrobial activity against Candida tropicalis MTCC 184 at 100 ug/disc after 48 hrs by agar cup plate method. As to conditions: MTCC 184, 48 h, read-out: DIZ. The gist of the method: (§2)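 Agar cup plate diffusion with fungal inocula reseeded in Czapek Dox broth for 48 h at 25 °C. Compounds diluted in DMF, with DMF alone as control and griseofulvin as standard. Inhibition-zone diameter read by caliper, each zone measured three times and averaged.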

Experiment [4] deals with Escherichia coli. The experiment can be described thus: Antimicrobial activity against Escherichia coli ATCC 25922 after 24 hrs by NCCLS M7-A5 method. As to conditions: ATCC 25922, 24 h. The gist of the method:
as §1

Experiment [5] deals with Bacillus subtilis. Put plainly: Antimicrobial activity against Bacillus subtilis NCIM 2250 at 100 ug/disc after 24 hrs by agar cup plate method. As to conditions: NCIM 2250, 24 h, read-out: DIZ. The gist of the method:
(§3)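 Agar cup plate diffusion with bacterial inocula reseeded in Mueller-Hinton broth for 24 h at 37 °C. Compounds diluted in DMF, with DMF alone as control and streptomycin as standard. Inhibition-zone diameter read by caliper, each zone measured three times and averaged.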

Experiment [6] concerns Escherichia coli. Put plainly: Antimicrobial activity against Escherichia coli ATCC 25922 at 100 ug/disc after 24 hrs by agar cup plate method. As to conditions: ATCC 25922, 24 h, read-out: DIZ. The gist of the method: as §3
Experiment [7] concerns Bacillus subtilis. Put plainly: Antimicrobial activity against Bacillus subtilis NCIM 2250 after 24 hrs by NCCLS M7-A5 method. As to conditions: NCIM 2250, 24 h. In outline:
as §1

Experiment [8] deals with Aspergillus clavatus. Put plainly: Antimicrobial activity against Aspergillus clavatus MTCC 1323 at 100 ug/disc after 48 hrs by agar cup plate method. As to conditions: MTCC 1323, 48 h, read-out: DIZ. The gist of the method:
as §2

The test system of experiment [9] is Candida albicans. The experiment can be described thus: Antimicrobial activity against Candida albicans MTCC 277 after 24 hrs by NCCLS M7-A5 method. Conditions: MTCC 277, 24 h. In outline: as §1
Experiment [10] has as its system Candida albicans. Put plainly: Antimicrobial activity against Candida albicans MTCC 277 at 100 ug/disc after 48 hrs by agar cup plate method. Conditions: MTCC 277, 48 h, read-out: DIZ. The gist of the method:
as §2

The subject of experiment [11] is Aspergillus niger. The experiment can be described thus: Antimicrobial activity against Aspergillus niger MCIM 545 at 100 ug/disc after 48 hrs by agar cup plate method. Conditions: MCIM 545, 48 h, read-out: DIZ. The gist of the method:
as §2

Experiment [12] has as its system Aspergillus niger. Put plainly: Antimicrobial activity against Aspergillus niger MCIM 545 after 24 hrs by NCCLS M7-A5 method. Conditions: MCIM 545, 24 h. The gist of the method: as §1

In the case of `CCOP(=O)(OCC)C(O)C1=C(N(C)C)C(=O)N(c2ccccc2)C1=O` (stereo unspecified), the MIC against Candida tropicalis [1] was 20 µg/mL (≈ 52.3 µM); against Aspergillus clavatus [2], 20 µg/mL (≈ 52.3 µM); with Escherichia coli [4], 20 µg/mL (≈ 52.3 µM); with Bacillus subtilis [7], 25 µg/mL (≈ 65.4 µM). The zone of inhibition at 100 µg/disc in the experiment with Candida tropicalis [3] was determined as 16.1 mm; with Bacillus subtilis [5], 13.4 mm; in the experiment with Escherichia coli [6], 13.2 mm; in the experiment with Aspergillus clavatus [8], 16.3 mm.
Take `CCOP(=O)(OCC)C(O)C1=C(N(C)C)C(=O)N(c2ccc(Br)cc2)C1=O` (stereo unspecified): the MIC turned out to be 15 µg/mL (≈ 32.5 µM) with Candida tropicalis [1]; 20 µg/mL (≈ 43.4 µM) in the experiment on Aspergillus clavatus [2]; 25 µg/mL (≈ 54.2 µM) with Candida albicans [9]; 25 µg/mL (≈ 54.2 µM) in the experiment on Escherichia coli [4]; 20 µg/mL (≈ 43.4 µM) against Bacillus subtilis [7]; 20 µg/mL (≈ 43.4 µM) in the experiment on Aspergillus niger [12]. The zone of inhibition at 100 µg/disc is 16.8 mm with Candida tropicalis [3]; 13.8 mm in the experiment with Candida albicans [10]; 15.1 mm in the experiment with Bacillus subtilis [5]; 13.1 mm with Escherichia coli [6]; 15.5 mm with Aspergillus niger [11]; 16.4 mm in the experiment on Aspergillus clavatus [8].
In the case of `CCOP(=O)(OCC)C(O)C1=C(N(C)C)C(=O)N(c2ccc(F)cc2)C1=O` (stereo unspecified), the MIC in the experiment with Candida tropicalis [1] turned out to be 15 µg/mL (≈ 37.5 µM); in the experiment on Aspergillus clavatus [2], 10 µg/mL (≈ 25 µM); in the experiment with Candida albicans [9], 15 µg/mL (≈ 37.5 µM); in the experiment with Escherichia coli [4], 10 µg/mL (≈ 25 µM); against Bacillus subtilis [7] it was 10 µg/mL (≈ 25 µM); in the experiment with Aspergillus niger [12] it was 15 µg/mL (≈ 37.5 µM). Also, the zone of inhibition at 100 µg/disc in the experiment with Candida tropicalis [3] was 16.7 mm; in the experiment on Candida albicans [10], 16.5 mm; in the experiment on Bacillus subtilis [5] it was 15.6 mm; in the experiment with Escherichia coli [6] it was 15.8 mm; in the experiment with Aspergillus niger [11] it was 16.4 mm; in the experiment with Aspergillus clavatus [8] it was 17.3 mm.
On to `CCOP(=O)(OCC)C(O)C1=C(N(C)C)C(=O)N(c2cccc(C(F)(F)F)c2)C1=O` (stereo unspecified), for which the MIC against Candida tropicalis [1] amounted to 10 µg/mL (≈ 22.2 µM); with Aspergillus clavatus [2] it was 10 µg/mL (≈ 22.2 µM); with Candida albicans [9], 20 µg/mL (≈ 44.4 µM); with Escherichia coli [4], 10 µg/mL (≈ 22.2 µM); against Bacillus subtilis [7], 15 µg/mL (≈ 33.3 µM); against Aspergillus niger [12], 15 µg/mL (≈ 33.3 µM). Also, the zone of inhibition at 100 µg/disc in the experiment with Candida tropicalis [3] came out at 17.2 mm; in the experiment with Candida albicans [10] it was 15.2 mm; in the experiment with Bacillus subtilis [5], 15.4 mm; in the experiment with Escherichia coli [6], 15.7 mm; with Aspergillus niger [11] it was 16.6 mm; in the experiment on Aspergillus clavatus [8] it was 17.4 mm.
With `CCOP(=O)(OCC)C(O)C1=C(N(C)C)C(=O)N(c2ccc(Cl)cc2)C1=O` (stereo unspecified), the MIC in the experiment on Candida tropicalis [1] amounted to 25 µg/mL (≈ 60 µM); in the experiment with Escherichia coli [4], 25 µg/mL (≈ 60 µM); against Aspergillus niger [12] it was 20 µg/mL (≈ 48 µM). The zone of inhibition at 100 µg/disc was found to be 15.9 mm in the experiment with Candida tropicalis [3], 13.4 mm in the experiment with Escherichia coli [6] and 15.8 mm in the experiment on Aspergillus niger [11].
Consider `CCOP(=O)(OCC)C(O)C1=C(N(C)C)C(=O)N(c2cccc(Cl)c2)C1=O` (stereo unspecified), for which the MIC with Candida tropicalis [1] was found to be 10 µg/mL (≈ 24 µM); with Aspergillus clavatus [2] it was 20 µg/mL (≈ 48 µM); against Candida albicans [9] it was 10 µg/mL (≈ 24 µM); against Escherichia coli [4], 20 µg/mL (≈ 48 µM); against Bacillus subtilis [7], 10 µg/mL (≈ 24 µM); with Aspergillus niger [12], 25 µg/mL (≈ 60 µM). Further, the zone of inhibition at 100 µg/disc in the experiment on Candida tropicalis [3] is 17.1 mm; in the experiment on Candida albicans [10], 16.6 mm; in the experiment on Bacillus subtilis [5], 15.8 mm; in the experiment with Escherichia coli [6], 13.5 mm; in the experiment on Aspergillus niger [11], 13.6 mm; in the experiment on Aspergillus clavatus [8], 16.2 mm.
Turning to `CCOP(=O)(OCC)C(O)C1=C(N(C)C)C(=O)N(c2ccccc2Cl)C1=O` (stereo unspecified), the MIC with Candida tropicalis [1] turned out to be 20 µg/mL (≈ 48 µM); with Aspergillus clavatus [2] it was 15 µg/mL (≈ 36 µM); against Candida albicans [9], 20 µg/mL (≈ 48 µM); with Escherichia coli [4] it was 15 µg/mL (≈ 36 µM); against Bacillus subtilis [7], 20 µg/mL (≈ 48 µM); in the experiment on Aspergillus niger [12], 15 µg/mL (≈ 36 µM). Besides, the zone of inhibition at 100 µg/disc was 16.2 mm with Candida tropicalis [3]; 15.1 mm with Candida albicans [10]; 13.6 mm with Bacillus subtilis [5]; 15.4 mm with Escherichia coli [6]; 16.6 mm with Aspergillus niger [11]; 16.8 mm in the experiment on Aspergillus clavatus [8].
`COC1=CC(=O)C[C@@H](C)[C@]12Oc1c(Cl)c(OC)cc(OC)c1C2=O` [GRISEOFULVIN]: the MIC against Candida tropicalis [1], with Aspergillus clavatus [2], against Candida albicans [9] and against Aspergillus niger [12] was 5 µg/mL (≈ 14.2 µM) each time. Also, the zone of inhibition at 100 µg/disc with Candida tropicalis [3] was 17.3 mm; in the experiment on Candida albicans [10], 16.8 mm; in the experiment with Aspergillus niger [11], 16.9 mm; in the experiment with Aspergillus clavatus [8], 17.6 mm.
On to `CN[C@@H]1[C@H](O[C@H]2[C@H](O[C@H]3[C@H](O)[C@@H](O)[C@H](N=C(N)N)[C@@H](O)[C@@H]3N=C(N)N)O[C@@H](C)[C@]2(O)C=O)O[C@@H](CO)[C@H](O)[C@H]1O` [STREPTOMYCIN], for which the MIC against Escherichia coli [4] and with Bacillus subtilis [7] was 5 µg/mL (≈ 8.6 µM) each time. Moreover, the zone of inhibition at 100 µg/disc came out at 16.2 mm in the experiment on Bacillus subtilis [5] and 16.4 mm with Escherichia coli [6].

These data come from ChEMBL document CHEMBL3286310, “Synthesis and biological evaluation of novel N-aryl maleimide derivatives clubbed with α-hydroxyphosphonates” (2014).
